Reference: ChEMBL document CHEMBL4715693, “Synthesis and antiviral properties of novel indole-based thiosemicarbazides and 4-thiazolidinones” (Bioorg Med Chem, 2016)
Converted amounts (≈) assume the structure as drawn.

What was measured:
[1] = system: Vesicular stomatitis virus; experiment: Antiviral activity against Vesicular stomatitis virus infected in human HeLa cells assessed as reduction in virus-induced cytopathic effect incubated for 3 to 6 days by light microscopic analysis; assay type: functional, organism-based
Summary of the method: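 CPE reduction assay: virus and serial compound dilutions added together to subconfluent HeLa (vesicular stomatitis, Coxsackie B4, respiratory syncytial) or Vero (Coxsackie B4, Sindbis, Punta Toro) cultures. Incubated 3–6 days at 37 °C. Mean ± SEM of three independent tests.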

[2] = system: Coxsackievirus B4; experiment: Antiviral activity against Human coxsackievirus B4 infected in human HeLa cells assessed as reduction in virus-induced cytopathic effect incubated for 3 to 6 days by light microscopic analysis; assay type: functional, organism-based; details: Enterovirus B
Summary of the method: (§1)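 CPE reduction assay: virus and serial compound dilutions added together to subconfluent HeLa (vesicular stomatitis, Coxsackie B4, respiratory syncytial) or Vero (Coxsackie B4, Sindbis, Punta Toro) cultures. Incubated 3–6 days at 37 °C. […] Mean ± SEM of three independent tests.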

[3] = system: Respiratory syncytial virus; experiment: Antiviral activity against Respiratory syncytial virus infected in human HeLa cells assessed as reduction in virus-induced cytopathic effect incubated for 3 to 6 days by light microscopic analysis; assay type: functional, organism-based; summary of the method: as §1
[4] = system: Human respirovirus 3; experiment: Antiviral activity against Human parainfluenza virus 3 infected in African green monkey Vero cells assessed as reduction in virus-induced cytopathic effect incubated for 3 to 6 days by light microscopic analysis; assay type: functional, organism-based; details: Human respirovirus 3, Vero
[5] = system: Mammalian orthoreovirus 1; experiment: Antiviral activity against Mammalian orthoreovirus 1 infected in African green monkey Vero cells assessed as reduction in virus-induced cytopathic effect incubated for 3 to 6 days by light microscopic analysis; assay type: functional, organism-based; details: Mammalian orthoreovirus 1, Vero
[6] = system: Sindbis virus; experiment: Antiviral activity against Sindbis virus infected in African green monkey Vero cells assessed as reduction in virus-induced cytopathic effect incubated for 3 to 6 days by light microscopic analysis; assay type: functional, organism-based; summary of the method: as §1
[7] = system: Coxsackievirus B4; experiment: Antiviral activity against Human coxsackievirus B4 infected in African green monkey Vero cells assessed as reduction in virus-induced cytopathic effect incubated for 3 to 6 days by light microscopic analysis; assay type: functional, organism-based; details: Enterovirus B; summary of the method: as §1
[8] = system: Punta Toro virus; experiment: Antiviral activity against Punta Toro virus infected in African green monkey Vero cells assessed as reduction in virus-induced cytopathic effect incubated for 3 to 6 days by light microscopic analysis; assay type: functional, organism-based; summary of the method: as §1
[9] = Cytotoxicity against African green monkey Vero cells assessed as changes in cell morphology incubated for 3 to 6 days by light microscopy; assay type: cell-based; details: chlorocebus sabaeus, time 3-6 day
Summary of the method: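 Uninfected subconfluent cells (Vero or HeLa, as named) exposed to serial compound dilutions in parallel with the CPE assays, 37 °C, 3–6 days. Cell morphology examined by light microscopy; MCC = minimal concentration causing microscopically detectable changes in morphology.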

[10] = system: Human alphaherpesvirus 1; experiment: Antiviral activity against Herpes simplex virus 1 infected in human HEL cells assessed as reduction in virus-induced cytopathic effect incubated for 3 to 6 days by light microscopic analysis; assay type: functional, cell-based; details: Human alphaherpesvirus 1, HEL
[11] = system: Human alphaherpesvirus 2; experiment: Antiviral activity against Herpes simplex virus 2 infected in human HEL cells assessed as reduction in virus-induced cytopathic effect incubated for 3 to 6 days by light microscopic analysis; assay type: functional, cell-based; details: Human alphaherpesvirus 2, HEL
[12] = system: Vaccinia virus; experiment: Antiviral activity against Vaccinia virus infected in human HEL cells assessed as reduction in virus-induced cytopathic effect incubated for 3 to 6 days by light microscopic analysis; assay type: functional, organism-based; details: Orthopoxvirus vaccinia
[13] = system: Human immunodeficiency virus 1; experiment: Antiviral activity against Human immunodeficiency virus 1 infected in human MT4 cells assessed as reduction in virus-induced cytopathic effect incubated for 3 to 6 days by light microscopic analysis; assay type: functional, organism-based; details: Human immunodeficiency virus 1, MT4
[14] = system: Human immunodeficiency virus 2; experiment: Antiviral activity against Human immunodeficiency virus 2 infected in human MT4 cells assessed as reduction in virus-induced cytopathic effect incubated for 3 to 6 days by light microscopic analysis; assay type: functional, organism-based; details: Human immunodeficiency virus 2, MT4
[15] = system: Influenza A virus; experiment: Antiviral activity against influenza A virus infected in dog MDCK cells assessed as reduction in virus-induced cytopathic effect incubated for 3 to 6 days by light microscopic analysis; assay type: functional, organism-based; details: Influenza A virus, MDCK
Summary of the method: (§2)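 MDCK cells, subconfluent, received influenza A or B virus together with serial compound dilutions. Incubated 3–6 days at 35 °C.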

[16] = system: Influenza B virus; experiment: Antiviral activity against influenza B virus infected in dog MDCK cells assessed as reduction in virus-induced cytopathic effect incubated for 3 to 6 days by light microscopic analysis; assay type: functional, organism-based; summary of the method: as §2
[17] = system: Feline coronavirus; experiment: Antiviral activity against Feline coronavirus infected in cat CRFK cells assessed as reduction in virus-induced cytopathic effect incubated for 3 to 6 days by light microscopic analysis; assay type: functional, organism-based; details: Alphacoronavirus 1, CRFK
[18] = system: Felid alphaherpesvirus 1; experiment: Antiviral activity against Feline herpesvirus infected in cat CRFK cells assessed as reduction in virus-induced cytopathic effect incubated for 3 to 6 days by light microscopic analysis; assay type: functional, organism-based; details: Felid alphaherpesvirus 1, CRFK
[19] = Cytotoxicity against human HEL cells assessed as changes in cell morphology incubated for 3 to 6 days by light microscopy; assay type: cell-based; details: time 3-6 day
Summary of the method: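 Human embryonic lung fibroblasts incubated with serial compound dilutions alongside the antiviral assays, 37 °C, 3–6 days. Morphology inspected by light microscopy; minimal cytotoxic concentration taken as lowest concentration giving minimal morphological change.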

[20] = Cytotoxicity against cat CRFK cells assessed as reduction in cell viability incubated for 3 to 6 days by MTS assay; assay type: cell-based, Felis catus; details: time 3-6 day
Summary of the method: (§3)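 CRFK or MT4 cells were exposed to serial compound dilutions alongside the antiviral assays for 3–6 days at 37 °C.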

[21] = system: MT4; experiment: Cytotoxicity against human MT4 cells assessed as reduction in cell viability incubated for 3 to 6 days by MTS assay; assay type: cell-based; details: time 3-6 day; summary of the method: as §3

SMILES	EC50 [1]	EC50 [2]	EC50 [3]	EC50 [4]	EC50 [5]	EC50 [6]	EC50 [7]	EC50 [8]	EC50 [10]	EC50 [11]	EC50 [12]	EC50 [13]	EC50 [14]	EC50 [15]	EC50 [16]	EC50 [17]	EC50 [18]	MCC [19]	CC50 ([20]; crfk)	CC50 [21]	other results
O=C(N/N=C1\SCC(=O)N1CCc1ccccc1)c1[nH]c2ccc(F)cc2c1-c1ccccc1	> 100 mg/L	> 100 mg/L	> 100 mg/L	> 100 mg/L	> 100 mg/L	> 100 mg/L	> 100 mg/L	> 100 mg/L	> 100 mg/L	> 100 mg/L	> 100 mg/L	> 100 mg/L	> 100 mg/L	> 100 mg/L	> 100 mg/L	> 100 mg/L	> 100 mg/L	> 10 µg/mL	17 mg/L	>= 108 ug ml-1	MCC [9]: 10 µg/mL
CCN1C(=O)CS/C1=N\NC(=O)c1[nH]c2ccc(F)cc2c1-c1ccccc1	> 100 mg/L	> 100 mg/L	> 100 mg/L	> 100 mg/L	> 100 mg/L	> 100 mg/L	> 100 mg/L	> 100 mg/L	> 100 mg/L	> 100 mg/L	> 100 mg/L	> 100 mg/L	> 100 mg/L	> 100 mg/L	> 100 mg/L	> 100 mg/L	> 100 mg/L	> 100 µg/mL	> 100 mg/L	> 125 mg/L	MCC [9]: 20 µg/mL
CN1C(=O)CS/C1=N\NC(=O)c1[nH]c2ccc(F)cc2c1-c1ccccc1	> 100 mg/L	> 100 mg/L	> 100 mg/L	> 100 mg/L	> 100 mg/L	> 100 mg/L	> 100 mg/L	> 100 mg/L	> 100 mg/L	> 100 mg/L	> 100 mg/L	> 100 mg/L	> 100 mg/L	> 100 mg/L	> 100 mg/L	> 100 mg/L	> 100 mg/L	> 100 µg/mL	> 100 mg/L	> 125 mg/L	MCC [9]: 20 µg/mL
O=C(N/N=C1\SCC(=O)N1Cc1ccccc1)c1[nH]c2ccc(F)cc2c1-c1ccccc1	> 100 mg/L	> 100 mg/L	> 100 mg/L	> 100 mg/L	> 100 mg/L	> 100 mg/L	> 100 mg/L	> 100 mg/L	> 100 mg/L	> 100 mg/L	> 100 mg/L	> 100 mg/L	> 100 mg/L	> 100 mg/L	> 100 mg/L	> 100 mg/L	> 100 mg/L	> 10 µg/mL	> 100 mg/L	38 mg/L (≈ 82.9 µM)	MCC [9]: ≥ 10 µg/mL
CCCCN1C(=O)CS/C1=N\NC(=O)c1[nH]c2ccc(F)cc2c1-c1ccccc1	> 100 mg/L	> 100 mg/L	> 100 mg/L	> 100 mg/L	> 100 mg/L	> 100 mg/L	> 100 mg/L	> 100 mg/L	> 100 mg/L	> 100 mg/L	> 100 mg/L	> 100 mg/L	> 100 mg/L	> 100 mg/L	> 100 mg/L	> 100 mg/L	> 100 mg/L	> 10 µg/mL	> 100 mg/L	>= 98 ug ml-1	–
CCCN1C(=O)CS/C1=N\NC(=O)c1[nH]c2ccc(F)cc2c1-c1ccccc1	> 100 mg/L	> 100 mg/L	> 100 mg/L	> 100 mg/L	> 100 mg/L	> 100 mg/L	> 100 mg/L	> 100 mg/L	> 100 mg/L	> 100 mg/L	> 100 mg/L	> 100 mg/L	> 100 mg/L	> 100 mg/L	> 100 mg/L	> 100 mg/L	> 100 mg/L	> 100 µg/mL	> 100 mg/L	> 125 mg/L	–
C=CCN1C(=O)CS/C1=N\NC(=O)c1[nH]c2ccc(F)cc2c1-c1ccccc1	> 100 mg/L	> 100 mg/L	> 100 mg/L	> 100 mg/L	> 100 mg/L	> 100 mg/L	> 100 mg/L	> 100 mg/L	> 100 mg/L	> 100 mg/L	> 100 mg/L	> 100 mg/L	> 100 mg/L	> 100 mg/L	> 100 mg/L	> 100 mg/L	> 100 mg/L	> 100 µg/mL	> 100 mg/L	> 125 mg/L	–
O=c1[nH]c(=O)n([C@H]2C[C@H](O)[C@@H](CO)O2)cc1/C=C/Br [BRIVUDINE]	–	–	–	–	–	–	–	–	–	–	22 µM	–	–	–	–	–	–	–	–	–	–
Nc1nc2c(ncn2COC(CO)CO)c(=O)[nH]1 [GANCICLOVIR]	–	–	–	–	–	–	–	–	–	–	> 100 µM	–	–	–	–	> 100 µM	7.4 µM	> 100 µM	–	–	CC50 ([20]; CRFK cells, read-out: CC50): > 100 µM
Cc1cn([C@H]2C[C@H](N=[N+]=[N-])[C@@H](CO)O2)c(=O)[nH]c1=O [ZIDOVUDINE]	–	–	–	–	–	–	–	–	–	–	–	–	–	–	–	–	–	–	–	> 25 mg/L	–
